PostGolgi yeast: growth inhibition of a yeast mutant, post-Golgi transport screen; post-Golgi transport phenotypic cell assay; inhibition, % at 10 µM; 0.9% of 98,000 active;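 note: yeast cells grown in 1536-well plates; yeast grown about 18 h at 30C before absorbance read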
Ecoli WT expand: E. coli BW25113 growth inhibition, expanded screen | 0.15% of 98,000 active | AID 710 | growth inhibition, % at 100 µM | OD600 absorbance;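 active = growth inhibition above about 50% at one test dose, limit read from the data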;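 note: growth measured after 20 h incubation at 37 °C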
HePTP inh: human HePTP phosphatase inhibition; inhibition, % at 20 µM; 0.64% of 110,000 active; recombinant HePTP phosphatase activity, OD absorbance; in the data active = inhibition above about 50%;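 note: plate controls were vehicle for no effect and reference inhibitor for full effect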
Target sequence (P35236 whole entry, looked up): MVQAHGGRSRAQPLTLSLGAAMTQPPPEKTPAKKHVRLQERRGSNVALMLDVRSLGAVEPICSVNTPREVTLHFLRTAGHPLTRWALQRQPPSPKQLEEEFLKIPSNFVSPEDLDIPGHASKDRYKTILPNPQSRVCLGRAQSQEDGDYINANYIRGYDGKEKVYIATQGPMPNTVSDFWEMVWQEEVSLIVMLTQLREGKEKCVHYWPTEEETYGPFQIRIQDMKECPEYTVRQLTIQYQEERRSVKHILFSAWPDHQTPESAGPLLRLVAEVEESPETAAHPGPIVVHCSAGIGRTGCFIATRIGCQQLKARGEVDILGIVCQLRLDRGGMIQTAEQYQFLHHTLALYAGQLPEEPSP
PostGolgi ctrl: inhibits growth of the yeast control strain; 5% of 98,000 active; AID 738; efflux-deficient yeast background strain, growth absorbance A615, 16 h; inhibition, % at 10 µM
PLAP activator: activators of human placental alkaline phosphatase. 1.2% of 96,000 active. activation fold at 20 µM. P05187. purified PLAP enzyme, luminescent substrate read-out; hits give high values; in the data active = activation fold above about 2
tolC growth inh: growth inhibitors of E. coli BW25113 tolC mutant; growth inhibition, % at 10 µM (by protocol); 2.2% of 65,000 active; OD615;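 active = growth inhibition at or above a cutoff equal to the mean over every tested compound plus 3 SD, cut at about 60% in these data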;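 note: growth measured after 20 h incubation at 37 °C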
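Signal: optical density read at 615 nm; Assay system: E. coli ΔtolC::kan strain BW25113; Times: 20 h incubation with compound, 37 °C; Dosing: 10 µM final, single dose.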
* hit, by the source's call; . = no result shown. This is a sample that favours compounds with a hit; in the whole collection about 5.4% have one here. Cut-off read from the data, not from the text of the source, unless noted: active = inhibition above about 30%; inactive = the rest.

SMILES	PostGolgi yeast	Ecoli WT expand	HePTP inh	PostGolgi ctrl	PLAP activator	tolC growth inh
Clc1ccc(C2=NN(c3ccccc3)C(c3ccco3)C2)cc1 (stereo not given)	.	.	12	.	.	.
CCOC(=O)CSc1nc2cc(C(=O)NCc3ccco3)ccc2c(=O)n1-c1ccc(F)cc1	10	-7	-4	5	1	-16
CCCC(=O)NC(C)c1nc2ccccc2[nH]1 (stereo not given)	-3	6	.	11	1	.
O=C(Nc1ccccc1)NC1(C(=O)NCCCN2CCOCC2)CCCCC1	-6	7	15	17	1.4	-20
N#Cc1cccc(-c2cn(S(=O)(=O)c3ccc(Cl)cc3)nc2N)c1	-7	0	4	31*	1	0
COc1ccc(CC(=O)Nc2sc3c(c2C(=O)Nc2ccccc2Cl)CCCC3)cc1	.	.	2	.	.	.
Cc1ccccc1NC(=O)/C=C/c1ccc([N+](=O)[O-])cc1	.	.	7	.	.	.
Clc1ccc(Oc2nc(Oc3ccc(Cl)cc3)nc(N3CCOCC3)n2)cc1	3	-16	5	-1	1	48
O=c1c(C=NCC2CCCO2)c(C(F)(F)F)[nH]n1-c1nc2ccccc2s1 (stereo not given)	.	.	-7	.	.	.
Cc1ccc(C(=O)NNC(=O)c2ccc(SCC3CCCO3)c([N+](=O)[O-])c2)cc1 (stereo not given)	4	7	.	12	1.3	.
Cc1ccccc1N(CC(=O)N/N=C/c1ccc(Cl)cc1)C(=O)c1ccccc1	8	-10	.	32*	1.5	.
CCCCSc1nnc(-c2ccccc2N)c(=O)[nH]1	1	0	3	14	0.9	17
CCCCc1ccc(C2C(C#N)=C(N)SC(N)=C2C#N)s1	4	15	-9	4	1.2	93*
COc1ccc(NC(=O)c2cc3n(n2)C(C(F)(F)F)CC(c2ccco2)N3)c(OC)c1 (stereo not given)	.	.	2	.	.	.
N#Cc1ccccc1Sc1ccccc1C(=O)Nc1ccc(Br)cc1	26	-10	.	37*	0.9	.
O=C(Nc1ncc(Br)s1)C(Cc1ccccc1)n1cccc1 (stereo not given)	87*	12	1	89*	1.4	96*
O=C(O)c1cccc2c1NC(c1cccc(Cl)c1Cl)C1CC=CC21 (stereo not given)	.	.	88*	.	.	.
COc1cc(/C=C2/C(=O)NN(c3ccc(Cl)cc3)C2=O)cc(Br)c1O	.	.	92*	.	.	.
O=C(Nc1ccc2nc(-c3cccs3)[nH]c2c1)c1cccs1	0	-3	-3	-12	1.2	20
O=C(CSc1nnc(Cc2ccccc2)n1-c1ccccc1)NNC(=O)Cc1ccccc1	11	1	.	9	2.5*	.
O=C(CN1CCCC1)N1CCCc2c1c(=O)oc1ccc(OCc3ccccc3)cc21	22	5	-4	36*	1.4	-7
COc1cc(/C=C2/SC(=S)N(Cc3ccccc3)C2=O)cc(Cl)c1OCc1ccccc1	.	.	0	.	.	.
Cc1ccc(NC(=O)CN(C)Cc2nc3ccccc3c(=O)[nH]2)c(Br)c1	-6	1	.	6	2.2*	.
CO/N=C(/CS(=O)Cc1ccccc1Cl)c1ccc(Cl)cc1Cl (stereo not given)	0	10	.	30*	1.2	.
CNC(=S)N1N=C(c2ccc(C)cc2)CC1c1ccc(OC)cc1 (stereo not given)	-6	-16	.	47*	1.2	.
SMILES	PostGolgi yeast	Ecoli WT expand	HePTP inh	PostGolgi ctrl	PLAP activator	tolC growth inh
CC(C)N(Cc1nc(-c2ccc(Cl)cc2)no1)C(=O)CCCN1C(=O)c2ccccc2C1=O	3	-18	6	40*	1.5	-7
O=C(/C=C/c1ccccc1)CC(O)(c1ccccc1)C(F)(F)F (stereo not given)	6	8	.	70*	0.7	.
C=CCNC(=S)NNC(=O)c1ccc(OCC(C)C)cc1	1	4	.	5	1.4	.
CCOC(=O)c1c(-c2ccccc2)nc2ccccn12	5	6	.	12	0.8	.
COc1ccc(Nc2cc(=O)n(C3CCCCC3)c(=O)[nH]2)c(OC)c1	0	0	9	3	1	-10
CC(=O)NC1=NN(C(C)=O)C(C)(c2cccc(OC(=O)c3ccccc3)c2)S1 (stereo not given)	.	.	3	.	.	.
Cc1nc2c(sc3nc(C)c(C)c(C)c32)c(=O)o1	.	.	31	.	.	.
Cc1nn(-c2ccccc2)c2[nH]c(=O)c(CNCCN3CCOCC3)cc12	-4	-1	-8	-11	1.1	5
Cn1nc(-c2ccc(N3CCOCC3)c(NS(=O)(=O)c3ccc(Cl)cc3)c2)c2ccccc2c1=O	-11	-3	.	30*	1.1	.
CCOC(=O)c1c(N)sc(C(O)(C(F)(F)F)C(F)(F)F)c1-c1ccccc1	3	7	.	32*	1.6	.
CCC(C)n1c(-c2cccs2)nc2nc3ccccc3nc21 (stereo not given)	3	-3	5	35*	0.9	29
Cc1cccnc1NCc1ccc(O)c2ncccc12	-7	17	2	9	2.6*	5
CC1CCN(C(=O)C2CCN(CCCc3ccccc3)CC2)CC1	12	-4	5	9	2.2*	10
COc1ccccc1N1CCN(C(c2cccs2)C(C)NS(=O)(=O)c2ccccc2)CC1 (stereo not given)	-9	-18	-12	7	1.5	31
Cc1c(C(=O)OC(C)C)sc(NC(=O)/C=C/c2ccc3c(c2)OCO3)c1C(=O)OC(C)C	.	.	6	.	.	.
Cc1ccc(C(O)(C(=O)NCCO)c2ccc(C)cc2)cc1	.	.	9	.	.	.
Clc1ccc(/C=N/Nc2nc(N3CCOCC3)nc(N3CCOCC3)n2)cc1Cl	.	.	-3	.	.	.
Cc1ccccc1-n1nc(C)c2cc(C(=O)N3CCN(S(=O)(=O)c4ccc(Cl)cc4)CC3)sc21	-1	-12	.	23	1.2	.
CCC1SC(=NC(=O)c2ccc(Cl)c(Cl)c2)NC1=O (stereo not given)	-3	10	8	35*	1.1	38
CC1CCCCN1C(=O)Nc1ccccc1 (stereo not given)	.	.	3	.	.	.
Cc1ccc(Cl)c(OCCCCNCCO)c1	.	.	0	.	.	.
COc1cc2ccccc2cc1C(=O)Nc1ccc(I)cc1Cl	.	.	5	.	.	.
CCn1c2ccccc2c2cc(/C=C(\C#N)C(N)=O)ccc21	.	.	5	.	.	.
Cc1ccc(Nc2nc(-c3ccc(S(=O)(=O)N4CCCCC4)cc3)cs2)cc1Cl	.	.	2	.	.	.
CC(C)=CCC(C)(C)CN(C=O)CC(C)(C)CC=C(C)C	.	.	-4	.	.	.
SMILES	PostGolgi yeast	Ecoli WT expand	HePTP inh	PostGolgi ctrl	PLAP activator	tolC growth inh
COc1ccc(N(C2CSC2)S(=O)(=O)c2ccccc2)cc1	9	-7	-2	0	1.1	64*
Cc1cc(C)cc(NC(=O)c2nnn(Cc3cc(C)ccc3C)c2N)c1	-8	-4	8	37*	0.8	32
CNc1oc(-c2ccc(Cl)cc2)nc1P(=O)(c1ccccc1)c1ccccc1	7	-18	.	32*	1.3	.
COc1cc2c(cc1NC(=O)CN1C(=O)NC3(CCc4ccccc43)C1=O)oc1ccccc12 (stereo not given)	8	-9	-6	38*	1.5	36
Cc1nn(-c2nc3ccccc3[nH]2)c(N)c1-c1ccc(Cl)cc1	-2	-8	.	72*	1	.
Cc1c(Cl)cccc1NC(=O)C(=O)NCc1ccc2c(c1)OCO2	.	.	-1	.	.	.
CCCCCCOC(=O)Sc1nc2ccccc2o1	34*	2	4	9	1.1	9
Cc1c(C(=O)N2CCN(S(C)(=O)=O)CC2)oc2ccccc12	-8	7	1	34*	0.9	2
COc1ccc(Nc2ccc(N)cc2)cc1	.	.	-10	.	.	.
